In ChEMBL document CHEMBL1138950, “Benzimidazole derivatives bearing substituted biphenyls as hepatitis C virus NS5B RNA-dependent RNA polymerase inhibitors: structure-activity relationship studies and identification of a potent and highly selective inhibitor JTK-109” (J Med Chem, 2006):

How the values were obtained:
[1] = Therapeutic index, CC50 for viability of Huh5-2 cells/EC50 for inhibition of HCV subgenomic RNA replication; format: cell-based, Huh-5-2; conditions: human, read-out: Ratio CC50/EC50
[2] = target: RNA-directed RNA polymerase (Hepacivirus hominis, UniProt O39930); experiment: Inhibition of HCV 1b BK six His-tagged C-terminal truncated 544 amino acid NS5B RNA dependent RNA polymerase; design: species or system Hepatitis C virus subtype 1b
Summary of the method: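 HCV genotype 1b (BK) NS5B lacking 47 C-terminal residues, His6-tagged, E. coli-expressed; 7 nM enzyme with 5 µg HCV 3′X RNA template-primer, 50 µM each ATP/GTP/CTP, 2 µM UTP plus [3H]-UTP; pH 7.5 Tris, 5 mM MgCl2. Compounds in DMSO (5% final). 60 min at 25 °C; TCA-precipitable radioactivity read. Triplicate, mean of three experiments.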

Huh-5-2 = experiment: Viability of Huh5-2 cells by MTT assay; format: functional; conditions: Homo sapiens
Hepatitis C virus = experiment: Inhibition of HCV subgenomic RNA replication in Huh5-2 cells after 48 hrs by replicon assay; format: functional, organism-based, Hepacivirus hominis; conditions: Huh-5-2, 48 h
Summary of the method: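 Huh-5-2 cells (Huh-7-derived, genotype 1b subgenomic replicon with luciferase reporter) seeded at 5 × 10^3 per well in DMEM with 10% FBS, 37 °C, 5% CO2; compounds added next day, 48 h exposure; luciferase activity read. EC50 is the concentration reducing replication by 50%. Triplicate, mean of three experiments.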

[3] = Plasma concentration in rat at 30 mg/kg, po after 2 hrs; format: ADME, organism-based; design: dose 30 mg/kg, route oral
Summary of the method: (§1)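 Rats dosed orally at 30 mg/kg; plasma sampled at 1 and 2 h; n = 2 or 3.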

[4] = Plasma concentration in rat at 30 mg/kg, po after 1 hr; format: ADME, organism-based; design: dose 30 mg/kg, route oral; summary of the method: as §1

RNA-directed RNA polymerase, sequence (O39930 whole entry, the tested form may be a part): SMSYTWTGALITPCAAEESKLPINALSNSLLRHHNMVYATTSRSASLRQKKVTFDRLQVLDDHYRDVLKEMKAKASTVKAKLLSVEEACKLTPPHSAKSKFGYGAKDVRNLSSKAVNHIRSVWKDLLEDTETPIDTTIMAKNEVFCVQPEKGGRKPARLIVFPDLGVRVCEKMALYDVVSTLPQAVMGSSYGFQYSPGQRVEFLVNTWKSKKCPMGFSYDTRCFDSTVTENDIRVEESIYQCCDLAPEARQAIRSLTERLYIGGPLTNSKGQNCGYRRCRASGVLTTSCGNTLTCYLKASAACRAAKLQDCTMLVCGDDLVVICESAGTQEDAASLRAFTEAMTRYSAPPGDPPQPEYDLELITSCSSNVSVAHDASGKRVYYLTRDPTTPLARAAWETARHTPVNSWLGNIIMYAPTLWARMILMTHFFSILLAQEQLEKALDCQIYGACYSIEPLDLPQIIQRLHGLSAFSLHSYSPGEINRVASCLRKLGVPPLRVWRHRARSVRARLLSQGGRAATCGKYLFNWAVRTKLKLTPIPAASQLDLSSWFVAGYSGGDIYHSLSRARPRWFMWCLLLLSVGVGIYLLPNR

SMILES	IC50 [2] [µM]	EC50 (Hepatitis C virus) [µM]	concentration at 2 h [3] [nM]	concentration at 1 h [4] [nM]	selectivity ratio [1]	CC50 (Huh-5-2) [µM]
O=C(O)c1ccc2c(c1)nc(-c1ccc(OCc3cc(Cl)ccc3-c3cccnc3)cc1)n2C1CCCCC1	0.29	2.6				
Cc1nc(-c2ccc(Cl)cc2)c(COc2ccc(-c3nc4cc(C(=O)O)ccc4n3C3CCCCC3)cc2)s1	0.09	2.9			13	39
O=C(O)c1ccc2c(c1)nc(-c1ccc(OCc3ccccc3-c3ccc(Cl)cc3)cc1)n2C1CCCCC1	0.078	3.2			11	35
N#Cc1ccc(-c2ccc(Cl)cc2COc2ccc(-c3nc4cc(C(=O)O)ccc4n3C3CCCCC3)cc2)cc1	0.055	1.3				26
Cc1ncc(COc2ccc(-c3nc4cc(C(=O)O)ccc4n3C3CCCCC3)cc2)c(-c2ccc(Cl)cc2)n1	0.088	1.5			16	24
CN(C)c1ccc(-c2ccc(Cl)cc2)c(COc2ccc(-c3nc4cc(C(=O)O)ccc4n3C3CCCCC3)cc2)c1	0.063	2.6			12	30
O=C(O)c1ccc2c(c1)nc(-c1ccc(OCc3cc(Cl)ccc3-c3ccc(Cl)cc3)cc1)n2C1CCCCC1	0.05	3			13	26
COc1ccc(-c2ccc(Cl)cc2COc2ccc(-c3nc4cc(C(=O)O)ccc4n3C3CCCCC3)cc2)cc1	0.1	2.4				25
COc1cc(OCc2ccccc2-c2ccccc2)ccc1-c1nc2cc(C(=O)O)ccc2n1C1CCCCC1	1.1					
CC(C)C(=O)N(C)c1ccc(-c2ccc(Cl)cc2)c(COc2ccc(-c3nc4cc(C(=O)O)ccc4n3C3CCCCC3)c(F)c2)c1	0.032	0.35	1100	1900	63	22
O=C(O)c1ccc2c(c1)nc(-c1ccc(OCc3cccnc3-c3ccc(Cl)cc3)cc1)n2C1CCCCC1	0.053	1.2			> 41	> 50
Cc1nc(COc2ccc(-c3nc4cc(C(=O)O)ccc4n3C3CCCCC3)cc2)c(-c2ccc(Cl)cc2)s1	0.17	6.3			4.9	31
O=C(O)c1ccc2c(c1)nc(-c1ccc(OCc3cc(Cl)ccc3-c3ccccc3)cc1)n2C1CCCCC1	0.2	3.7				25
COc1ccc(-c2ccc(Cl)cc2)c(COc2ccc(-c3nc4cc(C(=O)O)ccc4n3C3CCCCC3)cc2)c1	0.037	1.6			15	24
N#Cc1ccc(-c2ccc(Cl)cc2)c(COc2ccc(-c3nc4cc(C(=O)O)ccc4n3C3CCCCC3)cc2)c1	0.041	0.82			28	23
NC(=O)c1ccc(-c2ccc(Cl)cc2COc2ccc(-c3nc4cc(C(=O)O)ccc4n3C3CCCCC3)cc2)cc1	0.069	2.5				> 50
O=C(O)c1ccc2c(c1)nc(-c1ccc(OCc3ccccc3-c3ccccc3)c(F)c1)n2C1CCCCC1	0.38					
CN(C)C(=O)c1ccc(COc2ccc(-c3nc4cc(C(=O)O)ccc4n3C3CCCCC3)cc2)c(-c2ccc(Cl)cc2)c1	0.032	0.84			30	25
O=C(O)c1ccc2c(c1)nc(-c1ccc(OCc3cc(Cl)ccc3-c3cccc(Cl)c3)cc1)n2C1CCCCC1	0.48	6.5				32
O=C(O)c1ccc2c(c1)nc(-c1ccc(OCc3ncccc3-c3ccc(Cl)cc3)cc1)n2C1CCCCC1	0.15	3.9			6	25
Cc1ccc(-c2ccc(Cl)cc2COc2ccc(-c3nc4cc(C(=O)O)ccc4n3C3CCCCC3)cc2)cc1	0.098	3.4				25
O=C(O)c1ccc2c(c1)nc(-c1ccc(OCc3ccccc3-c3ccccc3)cc1Cl)n2C1CCCCC1	0.35					
O=C(O)c1ccc2c(c1)nc(-c1ccc(OCc3ccccc3-c3ccccc3)cc1C(F)(F)F)n2C1CCCCC1	0.93					
O=C(O)c1ccc2c(c1)nc(-c1ccc(OCc3ccccc3-c3ccccc3)cc1F)n2C1CCCCC1	0.1					

These reach a lower IC50 [2]. Values come first.

IC50 [2] [µM]	EC50 (Hepatitis C virus) [µM]	concentration at 2 h [3] [nM]	concentration at 1 h [4] [nM]	SMILES	selectivity ratio [1]	CC50 (Huh-5-2) [µM]
0.022	0.62			CN(C)C(=O)Nc1ccc(-c2ccc(Cl)cc2)c(COc2ccc(-c3nc4cc(C(=O)O)ccc4n3C3CCCCC3)c(F)c2)c1	40	25
0.029	1.1			O=C(O)c1ccc2c(c1)nc(-c1ccc(OCc3cc(C(=O)NCc4ccccc4)ccc3-c3ccc(Cl)cc3)cc1)n2C1CCCCC1	20	22
0.018	0.53			CNC(=O)c1ccc(-c2ccc(Cl)cc2)c(COc2ccc(-c3nc4cc(C(=O)O)ccc4n3C3CCCCC3)cc2)c1	47	25
0.018	0.34			CC(=O)c1ccc(-c2ccc(Cl)cc2)c(COc2ccc(-c3nc4cc(C(=O)O)ccc4n3C3CCCCC3)cc2)c1	71	24
0.021	0.94			O=C(O)c1ccc2c(c1)nc(-c1ccc(OCc3cc(C(=O)NCCO)ccc3-c3ccc(Cl)cc3)cc1F)n2C1CCCCC1	28	26
0.014	0.38		100	O=C(O)c1ccc2c(c1)nc(-c1ccc(OCc3cc(C(=O)N4CCC(O)CC4)ccc3-c3ccc(Cl)cc3)cc1F)n2C1CCCCC1	68	26
0.024	> 10			O=C(O)c1ccc(-c2ccc(Cl)cc2)c(COc2ccc(-c3nc4cc(C(=O)O)ccc4n3C3CCCCC3)cc2)c1		> 50
0.015	0.37			CN(C)C(=O)c1ccc(-c2ccc(Cl)cc2)c(COc2ccc(-c3nc4cc(C(=O)O)ccc4n3C3CCCCC3)cc2)c1	76	28
0.023	0.66			CN(C)S(=O)(=O)c1ccc(-c2ccc(Cl)cc2)c(COc2ccc(-c3nc4cc(C(=O)O)ccc4n3C3CCCCC3)cc2)c1	39	26
0.016	1.5			NS(=O)(=O)c1ccc(-c2ccc(Cl)cc2)c(COc2ccc(-c3nc4cc(C(=O)O)ccc4n3C3CCCCC3)cc2)c1	18	27
0.022	1.3			CC(=O)Nc1ccc(-c2ccc(Cl)cc2)c(COc2ccc(-c3nc4cc(C(=O)O)ccc4n3C3CCCCC3)cc2)c1	18	23
0.021	0.16	700	1100	CC(=O)N(c1ccc(-c2ccc(Cl)cc2)c(COc2ccc(-c3nc4cc(C(=O)O)ccc4n3C3CCCCC3)c(F)c2)c1)C(C)C	125	20
0.013	0.79			NC(=O)c1ccc(-c2ccc(Cl)cc2)c(COc2ccc(-c3nc4cc(C(=O)O)ccc4n3C3CCCCC3)cc2)c1	33	26
